15 compounds from the M2OR odorant receptor database can be followed below.

Structures are written as SMILES. Numbering of substitutions follows the chain as printed.
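Also: active if original authors judged signal statistically different from baseline.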

For one experiment, the system named is T1, OR5T2 S4G.
T1 sequence (whole entry): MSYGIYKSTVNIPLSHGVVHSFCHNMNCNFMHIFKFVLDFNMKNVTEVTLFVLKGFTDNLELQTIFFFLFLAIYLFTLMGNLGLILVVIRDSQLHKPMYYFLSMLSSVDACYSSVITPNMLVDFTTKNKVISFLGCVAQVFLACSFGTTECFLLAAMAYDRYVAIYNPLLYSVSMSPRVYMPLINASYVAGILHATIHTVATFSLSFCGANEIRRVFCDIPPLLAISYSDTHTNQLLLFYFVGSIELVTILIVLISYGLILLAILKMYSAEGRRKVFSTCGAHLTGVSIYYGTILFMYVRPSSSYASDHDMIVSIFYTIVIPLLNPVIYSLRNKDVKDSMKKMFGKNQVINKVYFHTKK
As to conditions: stereoisomer not certain. Summed up:
(§1)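 Whether a receptor–molecule pair is responsive (active) rests on the original authors' judgment that its measured signal was statistically different from baseline. Pairs without that judgment are non-responsive (inactive). Sources used varied assay methods, commonly transient luciferase assays in mammalian cell lines.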
Regarding `CCCCCCC=CCCC=O`, the “odorant receptor agonist call” value was “inactive”.
The same measure, in the same setting: the value for `Cc1cnc(C)c(C)n1` was “inactive”; that for `CC1=C(O)C(=O)C(C)O1` (configuration not stated) was “inactive”.
For the compound `CCC1OC(C)=C(O)C1=O` (configuration not stated), the “odorant receptor agonist call” value is “inactive”.
The same measure, in the same setting: the value for `CC1=NC(C)C(C)S1` (configuration not stated) was “inactive”.
Same read-out and setting: next, `CCC1OC(=O)C(O)=C1C` (configuration not stated): “inactive”.
Same read-out and setting: next, `CCCC(S)CCOC(C)=O` (configuration not stated): “inactive”.
Take `CC1=C(O)C(=O)OC1C` (configuration not stated): the “odorant receptor agonist call” value is “inactive”.

A further experiment has as its target T2, OR5T3 (Homo sapiens) (UniProt Q8NGG3).
T2 sequence (whole entry): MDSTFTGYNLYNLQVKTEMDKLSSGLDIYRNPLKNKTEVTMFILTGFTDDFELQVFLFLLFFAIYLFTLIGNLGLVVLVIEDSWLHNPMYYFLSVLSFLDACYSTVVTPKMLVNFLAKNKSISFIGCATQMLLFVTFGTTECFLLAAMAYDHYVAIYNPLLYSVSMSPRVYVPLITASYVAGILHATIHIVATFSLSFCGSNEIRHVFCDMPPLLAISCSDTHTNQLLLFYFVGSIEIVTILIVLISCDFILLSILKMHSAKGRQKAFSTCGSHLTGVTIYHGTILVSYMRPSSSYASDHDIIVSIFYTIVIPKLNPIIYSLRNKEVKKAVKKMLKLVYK
The conditions noted are these: stereoisomer not certain. The gist of the method: as §1
Regarding `CCC(S)C(C)CO` (configuration not stated), the “odorant receptor agonist call” value is “inactive”.
The same measure, in the same setting: the value for `CC(=O)c1c(C)c([N+](=O)[O-])c(C(C)(C)C)c([N+](=O)[O-])c1C` was “inactive”; that for `CC1CCCCCCCCCCCCC(=O)C1` (configuration not stated) was “inactive”; that for `CCCCCCC=CCCC=O` was “inactive”.
Same read-out and setting: next, `Cc1cnc(C)c(C)n1`: “inactive”; `CC1=C(O)C(=O)C(C)O1` (configuration not stated): “inactive”; `CCC1OC(C)=C(O)C1=O` (configuration not stated): “inactive”.
In the case of `CC1=NC(C)C(C)S1` (configuration not stated), the “odorant receptor agonist call” value was “inactive”.
Still for that read-out and setting: next, `CCCCCC(S)C(C)CO` (configuration not stated): “inactive”; `CCCCCC(=O)C(C)C(C)=O` (configuration not stated): “inactive”.
The same measure, in the same setting: next, `CCC1OC(=O)C(O)=C1C` (configuration not stated): “inactive”; `CCCC(S)CCOC(C)=O` (configuration not stated): “inactive”; `CC(CO)CS` (configuration not stated): “inactive”.
Same read-out and setting: the value for `CC1=C(O)C(=O)OC1C` (configuration not stated) was “inactive”; that for `CCCCC(S)C(C)CO` (configuration not stated) was “inactive”.

For another experiment, the target named is T3, OR5V1 (Homo sapiens) (UniProt Q9UGF6).
T3 sequence (whole entry): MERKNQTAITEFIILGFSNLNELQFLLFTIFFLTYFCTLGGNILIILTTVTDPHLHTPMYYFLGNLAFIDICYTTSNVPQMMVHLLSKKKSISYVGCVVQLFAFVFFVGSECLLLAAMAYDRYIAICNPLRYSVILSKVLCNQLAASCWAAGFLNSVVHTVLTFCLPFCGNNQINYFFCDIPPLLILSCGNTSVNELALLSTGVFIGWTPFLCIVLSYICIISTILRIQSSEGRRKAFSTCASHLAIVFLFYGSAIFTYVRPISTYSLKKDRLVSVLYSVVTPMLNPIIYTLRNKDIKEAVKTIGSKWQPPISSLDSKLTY
The conditions noted are these: stereoisomer not certain. The gist of the method:
as §1
Regarding `CCC(S)C(C)CO` (configuration not stated), the “odorant receptor agonist call” value is “inactive”.
For `CC(=O)c1c(C)c([N+](=O)[O-])c(C(C)(C)C)c([N+](=O)[O-])c1C`, the “odorant receptor agonist call” value was “inactive”.
The same measure, in the same setting: the value for `CC1CCCCCCCCCCCCC(=O)C1` (configuration not stated) was “inactive”.
On the same count and under the same terms, next, `CCCCCCC=CCCC=O`: “inactive”.
`Cc1cnc(C)c(C)n1`: the “odorant receptor agonist call” value was “inactive”.
Same read-out and setting: next, `CC1=C(O)C(=O)C(C)O1` (configuration not stated): “inactive”.
Still for that read-out and setting: next, `CCC1OC(C)=C(O)C1=O` (configuration not stated): “inactive”; `CC1=NC(C)C(C)S1` (configuration not stated): “inactive”; `CCCCCC(S)C(C)CO` (configuration not stated): “inactive”.
Take `CCCCCC(=O)C(C)C(C)=O` (configuration not stated): the “odorant receptor agonist call” value is “inactive”.
Consider `CCC1OC(=O)C(O)=C1C` (configuration not stated), for which the “odorant receptor agonist call” value is “inactive”.
As to `CCCC(S)CCOC(C)=O` (configuration not stated), the “odorant receptor agonist call” value is “inactive”.
Still for that read-out and setting: the value for `CC(CO)CS` (configuration not stated) was “inactive”; that for `CC1=C(O)C(=O)OC1C` (configuration not stated) was “inactive”.
As for `CCCCC(S)C(C)CO` (configuration not stated), the “odorant receptor agonist call” value was “inactive”.

In another experiment the target is T4, OR5W2 (Homo sapiens) (UniProt Q8NH69).
T4 sequence (whole entry): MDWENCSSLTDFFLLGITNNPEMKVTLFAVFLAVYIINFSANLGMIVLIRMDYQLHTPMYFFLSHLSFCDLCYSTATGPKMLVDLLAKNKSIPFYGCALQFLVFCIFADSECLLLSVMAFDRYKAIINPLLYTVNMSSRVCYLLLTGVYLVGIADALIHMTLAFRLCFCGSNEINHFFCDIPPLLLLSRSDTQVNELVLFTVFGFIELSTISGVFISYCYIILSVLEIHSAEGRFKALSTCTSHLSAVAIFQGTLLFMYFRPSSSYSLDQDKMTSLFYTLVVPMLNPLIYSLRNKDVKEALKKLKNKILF
The conditions noted are these: stereoisomer not certain. Summed up: as §1
As to `CCC(S)C(C)CO` (configuration not stated), the “odorant receptor agonist call” value is “inactive”.
Still for that read-out and setting: next, `CC(=O)c1c(C)c([N+](=O)[O-])c(C(C)(C)C)c([N+](=O)[O-])c1C`: “inactive”; `CC1CCCCCCCCCCCCC(=O)C1` (configuration not stated): “inactive”.
Turning to `CCCCCCC=CCCC=O`, the “odorant receptor agonist call” value was “inactive”.
For `Cc1cnc(C)c(C)n1`, the “odorant receptor agonist call” value is “inactive”.
For the compound `CC1=C(O)C(=O)C(C)O1` (configuration not stated), the “odorant receptor agonist call” value was “inactive”.
Regarding `CCC1OC(C)=C(O)C1=O` (configuration not stated), the “odorant receptor agonist call” value was “inactive”.
Same read-out and setting: next, `CC1=NC(C)C(C)S1` (configuration not stated): “inactive”.
Same read-out and setting: next, `CCCCCC(S)C(C)CO` (configuration not stated): “inactive”; `CCCCCC(=O)C(C)C(C)=O` (configuration not stated): “inactive”.
As to `CCC1OC(=O)C(O)=C1C` (configuration not stated), the “odorant receptor agonist call” value is “inactive”.
Consider `CCCC(S)CCOC(C)=O` (configuration not stated), for which the “odorant receptor agonist call” value was “inactive”.
Consider `CC(CO)CS` (configuration not stated), for which the “odorant receptor agonist call” value was “inactive”.
On to `CC1=C(O)C(=O)OC1C` (configuration not stated), for which the “odorant receptor agonist call” value is “inactive”.
On the same count and under the same terms, the value for `CCCCC(S)C(C)CO` (configuration not stated) was “inactive”.

For the next experiment, the system named is T5, OR5W2 R189C.
T5 sequence (whole entry): T4 sequence (whole entry) with R189C
As to conditions: stereoisomer not certain. The gist of the method: as §1
Consider `CCCCCCC=CCCC=O`, for which the “odorant receptor agonist call” value is “inactive”.
Same read-out and setting: the value for `Cc1cnc(C)c(C)n1` was “inactive”; that for `CC1=C(O)C(=O)C(C)O1` (configuration not stated) was “inactive”; that for `CCC1OC(C)=C(O)C1=O` (configuration not stated) was “inactive”.
